Assay results reported in ChEMBL document CHEMBL3525900, “Pharmacokinetics, distribution, and metabolism of [14C]sunitinib in rats, monkeys, and humans” (Drug Metab Dispos, 2012).

Assays:
Adrenal = experiment: Drug concentration in male albino rat adrenal assessed as radioactivity per gram of tissue at 20 mg/kg administered as single dose via gastric gavage measured after 72 hrs by autoradiographic analysis; format: ADME, organism-based; set-up: dose 20 mg/kg, dosed compound name [14C]Sunitinib; settings: in vivo, po
[1] = Drug concentration in female albino rat lymph node assessed as radioactivity per gram of tissue at 20 mg/kg administered as single dose via gastric gavage measured after 3 hrs by autoradiographic analysis; format: ADME, organism-based; set-up: dose 20 mg/kg, dosed compound name [14C]Sunitinib; settings: in vivo, po
How it was run: (§1)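 Sprague Dawley albino rats, ca 7-8 weeks old, dosed once by gastric gavage with [14C]sunitinib L-malate (15 mg freebase/kg, 100 µCi/kg). One male and one female killed by CO2 at 3, 6, 24, 72 and 168 h. Carcasses frozen in solid CO2/hexane, embedded and cut into 30 µm sagittal sections, then freeze-dried. Radioactivity quantified by whole-body autoradiography against standards by regression, background subtracted.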

Kidney [2] = experiment: Drug concentration in male Lister Hooded pigmented rat kidney assessed as radioactivity per gram of tissue at 20 mg/kg administered as single dose via gastric gavage measured after 72 hrs by autoradiographic analysis; format: ADME, organism-based; set-up: dose 20 mg/kg, dosed compound name [14C]Sunitinib; settings: in vivo, po
[3] = Drug concentration in male albino rat preputial gland assessed as radioactivity per gram of tissue at 20 mg/kg administered as single dose via gastric gavage measured after 72 hrs by autoradiographic analysis; format: ADME, organism-based; set-up: dose 20 mg/kg, dosed compound name [14C]Sunitinib; settings: in vivo, po
[4] = Drug concentration in female Lister Hooded pigmented rat uveal tract assessed as radioactivity per gram of tissue at 20 mg/kg administered as single dose via gastric gavage measured after 336 hrs by autoradiographic analysis; format: ADME, organism-based; set-up: dose 20 mg/kg, dosed compound name [14C]Sunitinib; settings: in vivo, po
How it was run: (§2)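 Lister Hooded (pigmented) rats, ca 7-8 weeks old, acclimated 7 days, given [14C]sunitinib L-malate by gastric gavage at 20 mg/kg (15 mg freebase/kg, 100 µCi/kg). One male and one female killed by CO2 at 24, 72, 168 and 336 h. Carcasses frozen in solid CO2/hexane and embedded in frozen cellulose. 30 µm sagittal cryosections were freeze-dried. Tissue radioactivity measured by quantitative whole-body autoradiography against calibration standards, with background subtracted.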

Large intestine [5] = experiment: Drug concentration in female Lister Hooded pigmented rat large intestine assessed as radioactivity per gram of tissue at 20 mg/kg administered as single dose via gastric gavage measured after 24 hrs by autoradiographic analysis; format: ADME, organism-based; set-up: dose 20 mg/kg, dosed compound name [14C]Sunitinib; settings: in vivo, po; how it was run: as §2
Cynomolgus monkey = experiment: Total drug recovery in female cynomolgus monkey at 6 mg/kg, po administered as single dose during 0 to 336 hrs by liquid scintillation counting; format: ADME, organism-based, Macaca fascicularis; set-up: dose 6 mg/kg, dosed compound name [14C]Sunitinib, route oral; settings: in vivo
[6] = Drug recovery in urine of female Sprague-Dawley rat at 15 mg/kg, po administered as single dose during 0 to 72 hrs by liquid scintillation counting; format: ADME, organism-based; set-up: dose 15 mg/kg, dosed compound name [14C]Sunitinib, route oral; settings: in vivo
[7] = Drug recovery in urine of female Sprague-Dawley rat at 5 mg/kg, iv administered as single dose during 0 to 72 hrs by liquid scintillation counting; format: ADME, organism-based; set-up: dose 5 mg/kg, dosed compound name [14C]Sunitinib, route intravenous; settings: in vivo
[8] = Drug concentration in female albino rat skeletal muscle assessed as radioactivity per gram of tissue at 20 mg/kg administered as single dose via gastric gavage measured after 24 hrs by autoradiographic analysis; format: ADME, organism-based; set-up: dose 20 mg/kg, dosed compound name [14C]Sunitinib; settings: in vivo, po
Liver [9] = experiment: Drug concentration in male albino rat liver assessed as radioactivity per gram of tissue at 20 mg/kg administered as single dose via gastric gavage measured after 3 hrs by autoradiographic analysis; format: ADME, organism-based; set-up: dose 20 mg/kg, dosed compound name [14C]Sunitinib; settings: in vivo, po
Large intestine [10] = experiment: Drug concentration in male Lister Hooded pigmented rat large intestine assessed as radioactivity per gram of tissue at 20 mg/kg administered as single dose via gastric gavage measured after 24 hrs by autoradiographic analysis; format: ADME, organism-based; set-up: dose 20 mg/kg, dosed compound name [14C]Sunitinib; settings: in vivo, po
Spinal cord = experiment: Drug concentration in male Lister Hooded pigmented rat spinal cord assessed as radioactivity per gram of tissue at 20 mg/kg administered as single dose via gastric gavage measured after 168 hrs by autoradiographic analysis; format: ADME, organism-based; set-up: dose 20 mg/kg, dosed compound name [14C]Sunitinib; settings: in vivo, po
[11] = Drug concentration in male Lister Hooded pigmented rat lachrymal gland assessed as radioactivity per gram of tissue at 20 mg/kg administered as single dose via gastric gavage measured after 168 hrs by autoradiographic analysis; format: ADME, organism-based; set-up: dose 20 mg/kg, dosed compound name [14C]Sunitinib; settings: in vivo, po
[12] = Drug recovery in urine of female cynomolgus monkey at 6 mg/kg, po administered as single dose during 0 to 336 hrs by liquid scintillation counting; format: ADME, organism-based, Macaca fascicularis; set-up: dose 6 mg/kg, dosed compound name [14C]Sunitinib, route oral; settings: in vivo
Rattus norvegicus [13] = experiment: AUC (0 to infinity) as total radioactivity in female Sprague-Dawley rat plasma at 5 mg/kg, iv administered as single dose by LC/MS/MS analysis; format: ADME, organism-based; set-up: dose 5 mg/kg, dosed compound name [14C]Sunitinib, route intravenous, time infinity; settings: in vivo
How it was run: (§3)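 Single dose of [14C]sunitinib L-malate as free base, 50 µCi/kg. IV dose was 5 mg/kg by tail vein in 5 females. Oral dose was 15 mg/kg by gavage in 3 females and 3 males. Total radioactivity was by scintillation counting. […] Cmax was read from raw data, t½ by log-linear regression, AUC by linear trapezoidal rule.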

Liver [14] = experiment: Drug concentration in male Lister Hooded pigmented rat liver assessed as radioactivity per gram of tissue at 20 mg/kg administered as single dose via gastric gavage measured after 72 hrs by autoradiographic analysis; format: ADME, organism-based; set-up: dose 20 mg/kg, dosed compound name [14C]Sunitinib; settings: in vivo, po
[15] = Drug concentration in female albino rat lachrymal gland assessed as radioactivity per gram of tissue at 20 mg/kg administered as single dose via gastric gavage measured after 72 hrs by autoradiographic analysis; format: ADME, organism-based; set-up: dose 20 mg/kg, dosed compound name [14C]Sunitinib; settings: in vivo, po; how it was run: as §1
Large intestine [16] = experiment: Drug concentration in male albino rat large intestine assessed as radioactivity per gram of tissue at 20 mg/kg administered as single dose via gastric gavage measured after 3 hrs by autoradiographic analysis; format: ADME, organism-based; set-up: dose 20 mg/kg, dosed compound name [14C]Sunitinib; settings: in vivo, po
[17] = Drug concentration in male albino rat uveal tract assessed as radioactivity per gram of tissue at 20 mg/kg administered as single dose via gastric gavage measured after 24 hrs by autoradiographic analysis; format: ADME, organism-based; set-up: dose 20 mg/kg, dosed compound name [14C]Sunitinib; settings: in vivo, po
Kidney [18] = experiment: Drug concentration in male albino rat kidney assessed as radioactivity per gram of tissue at 20 mg/kg administered as single dose via gastric gavage measured after 6 hrs by autoradiographic analysis; format: ADME, organism-based; set-up: dose 20 mg/kg, dosed compound name [14C]Sunitinib; settings: in vivo, po
[19] = Drug concentration in male albino rat pituitary gland assessed as radioactivity per gram of tissue at 20 mg/kg administered as single dose via gastric gavage measured after 168 hrs by autoradiographic analysis; format: ADME, organism-based; set-up: dose 20 mg/kg, dosed compound name [14C]Sunitinib; settings: in vivo, po
[20] = Drug concentration in female albino rat eye assessed as radioactivity per gram of tissue at 20 mg/kg administered as single dose via gastric gavage measured after 24 hrs by autoradiographic analysis; format: ADME, organism-based; set-up: dose 20 mg/kg, dosed compound name [14C]Sunitinib; settings: in vivo, po; how it was run: as §1
Brain = experiment: Drug concentration in male Lister Hooded pigmented rat brain assessed as radioactivity per gram of tissue at 20 mg/kg administered as single dose via gastric gavage measured after 24 hrs by autoradiographic analysis; format: ADME, organism-based; set-up: dose 20 mg/kg, dosed compound name [14C]Sunitinib; settings: in vivo, po
Pancreas = experiment: Drug concentration in male albino rat pancreas assessed as radioactivity per gram of tissue at 20 mg/kg administered as single dose via gastric gavage measured after 24 hrs by autoradiographic analysis; format: ADME, organism-based; set-up: dose 20 mg/kg, dosed compound name [14C]Sunitinib; settings: in vivo, po
Rattus norvegicus [21] = experiment: AUC (0 to infinity) as total radioactivity in female Sprague-Dawley rat plasma at 15 mg/kg, po administered as single dose by LC/MS/MS analysis; format: ADME, organism-based; set-up: time infinity, dose 15 mg/kg, dosed compound name [14C]Sunitinib, route oral; settings: in vivo; how it was run: as §3
[22] = Drug concentration in female albino rat bladder assessed as radioactivity per gram of tissue at 20 mg/kg administered as single dose via gastric gavage measured after 3 hrs by autoradiographic analysis; format: ADME, organism-based, Urinary bladder; set-up: dose 20 mg/kg, dosed compound name [14C]Sunitinib; settings: in vivo, po
How it was run: (§4)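 Sprague Dawley (albino) rats, ca 7-8 weeks old, received a single gastric-gavage dose of [14C]sunitinib L-malate at 20 mg/kg (15 mg freebase/kg, 100 µCi/kg). One animal per sex killed by CO2 at 3, 6, 24, 72 and 168 h, then frozen in CO2/hexane. 30 µm sagittal sections were cut and freeze-dried. Radioactivity per gram quantified by whole-body autoradiography using regression against standards. LOQ 0.04–0.06 µg freebase equiv/g.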

Zone of skin = experiment: Drug concentration in female albino rat abdomen skin assessed as radioactivity per gram of tissue at 20 mg/kg administered as single dose via gastric gavage measured after 168 hrs by autoradiographic analysis; format: ADME, organism-based; set-up: dose 20 mg/kg, dosed compound name [14C]Sunitinib; settings: in vivo, po; how it was run: as §4

Question: Which results are given for `CCN(CC)CCNC(=O)c1c(C)[nH]c(/[14CH]=C2\C(=O)Nc3ccc(F)cc32)c1C.O=C(O)C[C@H](O)C(=O)O`?
Answer: Radiolabel recovery (Adrenal): 1.52 ugequiv; Radiolabel recovery [1]: 12.39 ugequiv; Radiolabel recovery (Kidney [2]): 0.26 ugequiv; Radiolabel recovery [3]: 0.13 ugequiv; Radiolabel recovery [4]: 323.3 ugequiv; Radiolabel recovery (Large intestine [5]): 0.78 ugequiv; Radiolabel recovery (Cynomolgus monkey): 90.7%; Radiolabel recovery [6]: 9.3%; Radiolabel recovery [7]: 9.1%; Radiolabel recovery [8]: 0.33 ugequiv; Radiolabel recovery (Liver [9]): 15.71 ugequiv; Radiolabel recovery (Large intestine [10]): 0.69 ugequiv; Radiolabel recovery (Spinal cord): 0.06 ugequiv; Radiolabel recovery [11]: 0.06 ugequiv; Radiolabel recovery [12]: 6.1%; AUC (Rattus norvegicus [13]): 17427 ng.Eq.hr/ml; Radiolabel recovery (Liver [14]): 0.22 ugequiv; Radiolabel recovery [15]: 0.25 ugequiv; Radiolabel recovery (Large intestine [16]): 6.05 ugequiv; Radiolabel recovery [17]: 0.13 ugequiv; Radiolabel recovery (Kidney [18]): 9.43 ugequiv; Radiolabel recovery [19]: 0.76 ugequiv; Radiolabel recovery [20]: 0.43 ugequiv; Radiolabel recovery (Brain): 0.06 ugequiv; Radiolabel recovery (Pancreas): 1.68 ugequiv; AUC (Rattus norvegicus [21]): 69949 ng.Eq.hr/ml; Radiolabel recovery [22]: 3.73 ugequiv; Radiolabel recovery (Zone of skin): 0.26 ugequiv
